Assay [1] deals with Bacillus subtilis. The experiment in a line: Antibacterial activity against Bacillus subtilis 168. It is filed as functional, organism-based. As to conditions: subsp. subtilis str. 168. An outline of the steps: (§1)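 Agar plate diffusion: 5.5 mm susceptibility disks loaded with 5 µg pure compound (1 mg for crude extracts) placed on agar plates seeded with the test organism (B. subtilis 168, S. aureus ATCC 25923, E. coli ATCC 25922 or C. albicans); inhibition zones read after 24 h incubation at 37 °C.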

Assay [2] concerns Staphylococcus aureus. The assay can be described thus: Antibacterial activity against Staphylococcus aureus ATCC 25923. It is filed as functional, organism-based. The gist of the method:
as §1

For assay [3], the system named is Escherichia coli. The assay can be described thus: Antibacterial activity against Escherichia coli ATCC 25922. It is filed as functional, organism-based. The gist of the method:
as §1

Assay [4] concerns Staphylococcus aureus. The assay can be described thus: Antibacterial activity against Staphylococcus aureus ATCC 25923 at 5 ug after 24 hrs by agar plate diffusion assay. It is filed as functional. To be noted: ATCC 25923, 24 h, read-out: IZ. An outline of the steps:
as §1

The test system of assay [5] is Escherichia coli. The assay can be described thus: Antibacterial activity against Escherichia coli ATCC 25922 at 5 ug after 24 hrs by agar plate diffusion assay. It is filed as functional, organism-based. An outline of the steps:
as §1

The test system of assay [6] is Bacillus subtilis. The assay can be described thus: Antibacterial activity against Bacillus subtilis 168 at 5 ug after 24 hrs by agar plate diffusion assay. To be noted: subsp. subtilis str. 168, 24 h, read-out: IZ. It is filed as functional. An outline of the steps: as §1
The subject of another assay is Candida albicans. The experiment in a line: Antifungal activity against Candida albicans at 5 ug after 24 hrs by agar plate diffusion assay. It is filed as functional, organism-based. The gist of the method:
as §1

From ChEMBL document CHEMBL1150820, “New macrolides and furan carboxylic acid derivative from the sponge-derived fungus Cladosporium herbarum” (2001) come the findings set out here.

Calls of active or inactive are those of the source. The rule behind the calls is not given here.

As to `COC(=O)C(O)CSC1CC(=O)OC(C)CCCCCC(O)C1=O` (centres undefined), the outcome with Bacillus subtilis [1], in the assay on Staphylococcus aureus [2] and in the assay with Escherichia coli [3] was inactive.

Take `O=C(O)c1ccc(CO)o1` [SUMIKI'S ACID]: the zone of inhibition at 5 µg/disc in the assay with Staphylococcus aureus [4] and in the assay with Bacillus subtilis [6] was 7 mm throughout. For the same compound, the “inhibition zone (IZ)” value in the assay with Escherichia coli [5] and in the assay on Candida albicans was “inactive” in each case.

In the case of `CC1CCCCCC(O)C(=O)C(SC2CC(=O)OC(C)CCCCCC(O)C2=O)CC(=O)O1` (centres undefined), the outcome in the assay on Bacillus subtilis [1], with Staphylococcus aureus [2] and with Escherichia coli [3] was inactive.

As for `CC(=O)OCc1ccc(C(=O)O)o1` [ACETYL SUMIKI'S ACID], the zone of inhibition at 5 µg/disc in the assay on Staphylococcus aureus [4] and with Bacillus subtilis [6] was 7 mm throughout. The “inhibition zone (IZ)” value with Escherichia coli [5] and with Candida albicans was “inactive” in each case.
